Test results from ChEMBL document CHEMBL5385905, “Design, synthesis and characterisation of a novel type II B-RAF paradox breaker inhibitor” (Eur J Med Chem, 2023).
Calls of active or inactive are those of the source. The calls are words filed in the database; no cut-off is given here.

Key:
[1] = molecular target: Tyrosine-protein kinase Blk (Homo sapiens) (UniProt P51451); test: Inhibition of BLK (unknown origin) at 1 uM relative to control
[2] = molecular target: Tyrosine-protein kinase HCK (Homo sapiens) (UniProt P08631); test: Inhibition of HCK (unknown origin) at 1 uM relative to control
[3] = molecular target: Vascular endothelial growth factor receptor 2 (Homo sapiens) (UniProt P35968); test: Inhibition of VEGFR2 (unknown origin) at 1 uM relative to control
A-375 [4] = test: Inhibition of MAPK pathway in human A-375 cells expressing B-RAF V600E mutant assessed as downregulation of MEK phosphorylation incubated for 1 to 4 hrs by immunoblotting analysis; assay type: cell-based; details: time 1-4 hrs
Outline: (§1)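 SW620 seeded at 750 000 and A375 at 300 000 cells/well in 6-well format, grown 48 h to 75% confluence. Treated with increasing compound concentrations for 1 or 4 h. Lysis in 10 mM Tris-HCl, 1% SDS, 20 mM Na3VO4. 10–25 µg protein run on SDS-PAGE, transferred to PVDF, probed for MEK, phospho-MEK, phospho-ERK, B-Raf and actin. Read by LI-COR Odyssey.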

[5] = molecular target: Tyrosine-protein kinase ABL1 (Homo sapiens) (UniProt P00519); test: Inhibition of ABL1 (unknown origin) at 1 uM relative to control
SW620 [6] = test: Inhibition of MAPK pathway in human SW620 cells expressing wild type B-RAF assessed as effect on ERK protein expression incubated for 1 to 4 hrs by immunoblotting analysis; assay type: cell-based; details: time 1-4 hrs
[7] = molecular target: Vascular endothelial growth factor receptor 1 (Homo sapiens) (UniProt P17948); test: Inhibition of FLT1 (unknown origin) at 1 uM relative to control
[8] = molecular target: Macrophage colony-stimulating factor 1 receptor (Homo sapiens) (UniProt P07333); test: Inhibition of CSF1R (unknown origin) at 1 uM relative to control
A-375 [9] = test: Cytotoxicity against human A-375 cells expressing B-RAF V600E mutant assessed as inhibition of cell proliferation incubated for 96 hrs by MTT assay; assay type: functional, cell-based
Outline: (§2)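 SW620 (ATCC) seeded at 4000 cells/well and A375 (ATCC) at 1000 cells/well in 96-well format. Compounds added the next day at increasing concentrations. Exposure 96 h. Viability read by MTT method per Mosmann.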

[10] = molecular target: Mitogen-activated protein kinase 14 (Homo sapiens) (UniProt Q16539); test: Inhibition of p-38 alpha (unknown origin) at 1 uM relative to control
[11] = molecular target: Ribosomal protein S6 kinase alpha-1 (Homo sapiens) (UniProt Q15418); test: Inhibition of RSK1 (unknown origin) at 1 uM relative to control
[12] = molecular target: Proto-oncogene tyrosine-protein kinase receptor Ret (Homo sapiens) (UniProt P07949); test: Inhibition of RET (unknown origin) at 1 uM relative to control
A-375 [13] = test: Cytotoxicity against human A-375 cells incubated for 96 hrs by MTT assay; assay type: functional, cell-based; details: A-375, 96 h; outline: as §2
[14] = molecular target: Tyrosine-protein kinase Lck (Homo sapiens) (UniProt P06239); test: Inhibition of LCK (unknown origin) at 1 uM relative to control
A-375 [15] = test: Inhibition of MAPK pathway in human A-375 cells expressing B-RAF V600E mutant assessed as downregulation of ERK phosphorylation incubated for 1 to 4 hrs by immunoblotting analysis; assay type: cell-based; details: time 1-4 hrs; outline: as §1
[16] = molecular target: Tyrosine-protein kinase Yes (Homo sapiens) (UniProt P07947); test: Inhibition of YES (unknown origin) at 1 uM relative to control
[17] = molecular target: Tyrosine-protein kinase TXK (Homo sapiens) (UniProt P42681); test: Inhibition of TXK (unknown origin) at 1 uM relative to control
[18] = molecular target: Mitogen-activated protein kinase 11 (Homo sapiens) (UniProt Q15759); test: Inhibition of p-38 beta (unknown origin) at 1 uM relative to control
[19] = molecular target: Tyrosine-protein kinase Lyn (Homo sapiens) (UniProt P07948); test: Inhibition of LYN (unknown origin) at 1 uM relative to control
SW-620 [20] = test: Cytotoxicity against human SW620 cells incubated for 96 hrs by MTT assay; assay type: functional, cell-based; outline: as §2
[21] = molecular target: T1, Dual specificity mitogen-activated protein kinase kinase 5 (Homo sapiens) (UniProt Q13163); test: Inhibition of MEK5 (unknown origin) at 1 uM relative to control
T1 sequence (whole entry): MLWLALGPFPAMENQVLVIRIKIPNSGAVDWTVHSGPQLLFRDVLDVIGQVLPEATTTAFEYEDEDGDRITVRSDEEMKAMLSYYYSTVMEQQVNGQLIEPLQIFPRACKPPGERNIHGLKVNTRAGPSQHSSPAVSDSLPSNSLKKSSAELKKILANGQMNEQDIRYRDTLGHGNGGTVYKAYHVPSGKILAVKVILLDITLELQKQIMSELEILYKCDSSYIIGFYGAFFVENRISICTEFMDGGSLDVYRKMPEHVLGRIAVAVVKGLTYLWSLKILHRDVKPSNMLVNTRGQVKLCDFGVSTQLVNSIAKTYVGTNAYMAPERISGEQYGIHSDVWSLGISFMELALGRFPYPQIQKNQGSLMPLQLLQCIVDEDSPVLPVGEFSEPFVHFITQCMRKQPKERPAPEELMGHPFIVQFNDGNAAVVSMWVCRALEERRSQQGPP

SW-620 [22] = test: Cytotoxicity against human SW620 cells expressing wild type B-RAF assessed as inhibition of cell proliferation incubated for 96 hrs by MTT assay; assay type: functional, cell-based; outline: as §2
[23] = molecular target: Vascular endothelial growth factor receptor 3 (Homo sapiens) (UniProt P35916); test: Inhibition of FLT4 (unknown origin) at 1 uM relative to control
[24] = molecular target: Tyrosine-protein kinase CSK (Homo sapiens) (UniProt P41240); test: Inhibition of CSK (unknown origin) at 1 uM relative to control
[25] = molecular target: Tyrosine-protein kinase Fyn (Homo sapiens) (UniProt P06241); test: Inhibition of FYN (unknown origin) at 1 uM relative to control
[26] = molecular target: Proto-oncogene tyrosine-protein kinase Src (Homo sapiens) (UniProt P12931); test: Inhibition of SRC (unknown origin) at 1 uM relative to control
[27] = molecular target: Platelet-derived growth factor receptor alpha (Homo sapiens) (UniProt P16234); test: Inhibition of PDGFRA (unknown origin) at 1 uM relative to control
[28] = molecular target: Platelet-derived growth factor receptor beta (Homo sapiens) (UniProt P09619); test: Inhibition of PDGFRB (unknown origin) at 1 uM relative to control
[29] = molecular target: RAF proto-oncogene serine/threonine-protein kinase (Homo sapiens) (UniProt P04049); test: Inhibition of RAF1 (unknown origin) at 1 uM relative to control
[30] = molecular target: Mast/stem cell growth factor receptor Kit (Homo sapiens) (UniProt P10721); test: Inhibition of KIT (unknown origin) at 1 uM relative to control
[31] = molecular target: Serine/threonine-protein kinase B-raf (Homo sapiens, UniProt P15056); test: Inhibition of wild type B-RAF (unknown origin) expressed in Escherichia coli BL21 (DE3)
[32] = molecular target: Serine/threonine-protein kinase B-raf (Homo sapiens, UniProt P15056, V600E); test: Inhibition of B-RAF V600E mutant (unknown origin) expressed in Escherichia coli BL21 (DE3)
[33] = molecular target: Serine/threonine-protein kinase VRK2 (Homo sapiens) (UniProt Q86Y07); test: Inhibition of VRK2 (unknown origin) at 1 uM relative to control
[34] = molecular target: Tyrosine-protein kinase Fgr (Homo sapiens) (UniProt P09769); test: Inhibition of FGR (unknown origin) at 1 uM relative to control
[35] = molecular target: Dual specificity mitogen-activated protein kinase kinase 4 (Homo sapiens) (UniProt P45985); test: Inhibition of MEK4 (unknown origin) at 1 uM relative to control
SW620 [36] = test: Inhibition of MAPK pathway in human SW620 cells expressing wild type B-RAF assessed as downregulation of MEK phosphorylation incubated for 1 to 4 hrs by immunoblotting analysis; assay type: cell-based; details: time 1-4 hrs; outline: as §1
SW620 [37] = test: Inhibition of MAPK pathway in human SW620 cells expressing wild type B-RAF assessed as downregulation of ERK phosphorylation incubated for 1 to 4 hrs by immunoblotting analysis; assay type: cell-based; details: time 1-4 hrs; outline: as §1
[38] = molecular target: Receptor-type tyrosine-protein kinase FLT3 (Homo sapiens) (UniProt P36888); test: Inhibition of FLT3 (unknown origin) at 1 uM relative to control
[39] = molecular target: Cyclin-dependent kinase 19 (Homo sapiens) (UniProt Q9BWU1); test: Inhibition of CDK11 (unknown origin) at 1 uM relative to control
[40] = molecular target: Mitogen-activated protein kinase kinase kinase kinase 4 (Homo sapiens) (UniProt O95819); test: Inhibition of MAP4K4 (unknown origin) at 1 uM relative to control
[41] = molecular target: Cytoplasmic tyrosine-protein kinase BMX (Homo sapiens) (UniProt P51813); test: Inhibition of BMX (unknown origin) at 1 uM relative to control
[42] = molecular target: Fibroblast growth factor receptor 1 (Homo sapiens) (UniProt P11362); test: Inhibition of FGFR1 (unknown origin) at 1 uM relative to control
[43] = molecular target: Fibroblast growth factor receptor 2 (Homo sapiens) (UniProt P21802); test: Inhibition of FGFR2 (unknown origin) at 1 uM relative to control
[44] = Homo sapiens, SW-620, 96 h, read-out: IC50

Tyrosine-protein kinase Blk (Homo sapiens), sequence (P51451 2-505 limits assumed): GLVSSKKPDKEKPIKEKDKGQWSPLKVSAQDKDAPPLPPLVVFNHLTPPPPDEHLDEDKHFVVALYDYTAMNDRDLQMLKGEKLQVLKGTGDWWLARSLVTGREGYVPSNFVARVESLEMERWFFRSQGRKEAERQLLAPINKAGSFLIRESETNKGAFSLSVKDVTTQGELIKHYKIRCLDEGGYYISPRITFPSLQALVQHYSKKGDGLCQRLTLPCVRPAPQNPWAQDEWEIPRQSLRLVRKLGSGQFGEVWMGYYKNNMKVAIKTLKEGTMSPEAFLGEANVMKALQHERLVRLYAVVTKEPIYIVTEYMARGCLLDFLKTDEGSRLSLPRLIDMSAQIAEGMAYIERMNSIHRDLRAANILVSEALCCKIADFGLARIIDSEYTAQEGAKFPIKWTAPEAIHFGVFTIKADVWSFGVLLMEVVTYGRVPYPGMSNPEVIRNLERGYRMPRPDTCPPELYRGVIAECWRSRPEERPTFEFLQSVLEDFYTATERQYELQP
Platelet-derived growth factor receptor beta (Homo sapiens), sequence (P09619 whole entry): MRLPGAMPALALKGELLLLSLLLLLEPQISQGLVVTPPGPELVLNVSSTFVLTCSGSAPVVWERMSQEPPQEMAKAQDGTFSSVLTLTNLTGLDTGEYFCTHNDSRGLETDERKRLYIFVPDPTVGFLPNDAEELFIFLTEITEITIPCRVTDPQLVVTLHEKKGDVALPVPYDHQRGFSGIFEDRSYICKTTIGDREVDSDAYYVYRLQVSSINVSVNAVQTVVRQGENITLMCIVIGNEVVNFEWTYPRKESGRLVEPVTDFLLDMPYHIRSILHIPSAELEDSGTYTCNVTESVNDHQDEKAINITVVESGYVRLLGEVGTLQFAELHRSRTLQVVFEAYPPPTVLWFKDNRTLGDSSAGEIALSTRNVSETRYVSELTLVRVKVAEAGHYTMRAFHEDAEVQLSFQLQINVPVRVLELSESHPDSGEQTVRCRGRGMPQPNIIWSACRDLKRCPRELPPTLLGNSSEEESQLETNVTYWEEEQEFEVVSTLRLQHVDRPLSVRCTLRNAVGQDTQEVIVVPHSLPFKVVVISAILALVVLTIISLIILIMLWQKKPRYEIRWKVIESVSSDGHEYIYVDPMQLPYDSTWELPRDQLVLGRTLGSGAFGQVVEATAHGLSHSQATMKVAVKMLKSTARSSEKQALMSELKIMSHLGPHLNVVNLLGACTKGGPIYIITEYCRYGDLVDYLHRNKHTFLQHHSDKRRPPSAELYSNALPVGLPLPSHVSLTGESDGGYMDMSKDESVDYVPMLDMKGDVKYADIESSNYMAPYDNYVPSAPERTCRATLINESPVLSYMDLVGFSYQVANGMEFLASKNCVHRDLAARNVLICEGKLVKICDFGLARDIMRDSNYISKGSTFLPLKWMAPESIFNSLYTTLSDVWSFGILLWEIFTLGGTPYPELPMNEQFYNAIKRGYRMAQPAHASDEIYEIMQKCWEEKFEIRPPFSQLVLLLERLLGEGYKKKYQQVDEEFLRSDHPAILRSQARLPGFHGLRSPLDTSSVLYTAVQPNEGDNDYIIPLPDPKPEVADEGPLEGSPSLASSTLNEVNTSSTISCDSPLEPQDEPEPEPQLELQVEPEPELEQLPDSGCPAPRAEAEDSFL
RAF proto-oncogene serine/threonine-protein kinase (Homo sapiens), sequence (P04049 whole entry): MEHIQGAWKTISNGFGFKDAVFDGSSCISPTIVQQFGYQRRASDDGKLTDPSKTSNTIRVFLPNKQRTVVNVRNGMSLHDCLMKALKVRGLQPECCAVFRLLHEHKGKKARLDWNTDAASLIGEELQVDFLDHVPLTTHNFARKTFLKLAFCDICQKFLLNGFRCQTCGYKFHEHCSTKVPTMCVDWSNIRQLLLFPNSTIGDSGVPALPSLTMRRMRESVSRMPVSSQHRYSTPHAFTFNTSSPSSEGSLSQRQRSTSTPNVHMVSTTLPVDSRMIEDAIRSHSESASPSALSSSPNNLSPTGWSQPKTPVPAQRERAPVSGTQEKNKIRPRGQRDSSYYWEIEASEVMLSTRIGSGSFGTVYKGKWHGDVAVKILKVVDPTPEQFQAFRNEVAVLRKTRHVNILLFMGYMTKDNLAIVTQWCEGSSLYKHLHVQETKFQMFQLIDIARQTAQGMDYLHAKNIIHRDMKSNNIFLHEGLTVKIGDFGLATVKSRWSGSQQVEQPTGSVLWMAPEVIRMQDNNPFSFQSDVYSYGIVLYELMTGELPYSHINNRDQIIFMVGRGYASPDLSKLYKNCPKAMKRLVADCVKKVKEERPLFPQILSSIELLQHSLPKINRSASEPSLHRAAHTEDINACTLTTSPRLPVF
Tyrosine-protein kinase Fgr (Homo sapiens), sequence (P09769 2-529 limits assumed): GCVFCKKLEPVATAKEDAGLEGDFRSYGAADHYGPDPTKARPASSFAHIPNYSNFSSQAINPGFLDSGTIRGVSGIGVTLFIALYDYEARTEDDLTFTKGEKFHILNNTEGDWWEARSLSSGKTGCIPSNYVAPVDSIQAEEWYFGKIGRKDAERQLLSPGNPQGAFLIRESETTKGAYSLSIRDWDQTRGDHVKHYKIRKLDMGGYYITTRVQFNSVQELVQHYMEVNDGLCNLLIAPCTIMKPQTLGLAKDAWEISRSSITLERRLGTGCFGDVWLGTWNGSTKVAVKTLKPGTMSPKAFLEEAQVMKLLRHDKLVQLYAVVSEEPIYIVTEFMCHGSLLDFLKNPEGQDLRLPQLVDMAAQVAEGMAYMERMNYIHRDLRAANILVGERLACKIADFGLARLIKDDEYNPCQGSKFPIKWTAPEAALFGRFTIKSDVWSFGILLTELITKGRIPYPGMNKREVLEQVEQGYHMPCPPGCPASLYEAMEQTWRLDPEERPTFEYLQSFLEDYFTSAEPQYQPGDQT
Mast/stem cell growth factor receptor Kit (Homo sapiens), sequence (P10721 whole entry): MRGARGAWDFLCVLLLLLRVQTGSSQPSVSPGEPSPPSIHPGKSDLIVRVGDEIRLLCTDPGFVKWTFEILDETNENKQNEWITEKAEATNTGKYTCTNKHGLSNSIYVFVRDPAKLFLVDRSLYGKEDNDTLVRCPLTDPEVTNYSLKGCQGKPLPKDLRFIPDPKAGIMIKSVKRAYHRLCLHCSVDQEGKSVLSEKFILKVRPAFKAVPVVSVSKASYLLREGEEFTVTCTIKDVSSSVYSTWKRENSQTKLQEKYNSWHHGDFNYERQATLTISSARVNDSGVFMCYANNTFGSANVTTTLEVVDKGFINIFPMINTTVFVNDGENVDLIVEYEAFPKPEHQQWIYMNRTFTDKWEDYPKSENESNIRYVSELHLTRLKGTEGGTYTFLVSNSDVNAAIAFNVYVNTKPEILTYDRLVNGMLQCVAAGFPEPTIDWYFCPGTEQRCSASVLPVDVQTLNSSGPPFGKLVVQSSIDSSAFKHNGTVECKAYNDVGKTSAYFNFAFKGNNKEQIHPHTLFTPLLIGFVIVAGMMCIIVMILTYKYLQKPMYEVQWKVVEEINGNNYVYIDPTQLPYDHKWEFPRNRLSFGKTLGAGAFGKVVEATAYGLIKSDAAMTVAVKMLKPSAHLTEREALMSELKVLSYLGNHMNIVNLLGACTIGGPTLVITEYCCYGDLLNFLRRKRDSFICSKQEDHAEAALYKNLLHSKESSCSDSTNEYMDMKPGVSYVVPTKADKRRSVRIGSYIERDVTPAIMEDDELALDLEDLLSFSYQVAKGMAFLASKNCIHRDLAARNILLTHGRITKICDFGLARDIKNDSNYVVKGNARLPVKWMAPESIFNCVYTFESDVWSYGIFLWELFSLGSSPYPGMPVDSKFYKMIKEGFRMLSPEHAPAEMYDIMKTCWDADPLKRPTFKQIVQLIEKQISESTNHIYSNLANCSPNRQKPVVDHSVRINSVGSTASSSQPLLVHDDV
Tyrosine-protein kinase Yes (Homo sapiens), sequence (P07947 2-543 limits assumed): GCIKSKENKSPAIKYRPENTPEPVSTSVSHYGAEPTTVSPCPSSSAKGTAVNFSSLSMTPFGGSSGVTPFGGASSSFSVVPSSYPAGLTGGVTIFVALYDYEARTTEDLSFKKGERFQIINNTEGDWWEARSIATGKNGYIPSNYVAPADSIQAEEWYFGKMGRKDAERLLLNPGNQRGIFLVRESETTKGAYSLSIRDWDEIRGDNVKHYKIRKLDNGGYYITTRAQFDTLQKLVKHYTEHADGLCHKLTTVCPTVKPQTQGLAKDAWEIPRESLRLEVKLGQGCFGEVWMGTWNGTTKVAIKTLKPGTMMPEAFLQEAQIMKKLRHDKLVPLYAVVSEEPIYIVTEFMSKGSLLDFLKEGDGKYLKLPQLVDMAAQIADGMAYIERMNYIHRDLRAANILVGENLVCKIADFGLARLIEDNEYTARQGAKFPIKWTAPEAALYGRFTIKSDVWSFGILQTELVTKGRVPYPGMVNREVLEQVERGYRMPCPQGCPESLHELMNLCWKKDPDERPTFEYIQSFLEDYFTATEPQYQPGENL
Mitogen-activated protein kinase 14 (Homo sapiens), sequence (Q16539 whole entry): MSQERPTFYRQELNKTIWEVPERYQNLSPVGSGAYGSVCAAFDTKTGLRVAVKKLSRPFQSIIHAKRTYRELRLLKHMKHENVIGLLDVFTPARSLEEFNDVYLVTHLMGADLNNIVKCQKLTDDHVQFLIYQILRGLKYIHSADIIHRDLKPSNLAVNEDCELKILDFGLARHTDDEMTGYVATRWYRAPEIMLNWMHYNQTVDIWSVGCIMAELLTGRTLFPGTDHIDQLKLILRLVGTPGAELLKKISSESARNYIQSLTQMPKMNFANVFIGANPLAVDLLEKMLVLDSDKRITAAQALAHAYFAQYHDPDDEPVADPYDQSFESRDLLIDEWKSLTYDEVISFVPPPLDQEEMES
Mitogen-activated protein kinase 11 (Homo sapiens), sequence (Q15759 whole entry): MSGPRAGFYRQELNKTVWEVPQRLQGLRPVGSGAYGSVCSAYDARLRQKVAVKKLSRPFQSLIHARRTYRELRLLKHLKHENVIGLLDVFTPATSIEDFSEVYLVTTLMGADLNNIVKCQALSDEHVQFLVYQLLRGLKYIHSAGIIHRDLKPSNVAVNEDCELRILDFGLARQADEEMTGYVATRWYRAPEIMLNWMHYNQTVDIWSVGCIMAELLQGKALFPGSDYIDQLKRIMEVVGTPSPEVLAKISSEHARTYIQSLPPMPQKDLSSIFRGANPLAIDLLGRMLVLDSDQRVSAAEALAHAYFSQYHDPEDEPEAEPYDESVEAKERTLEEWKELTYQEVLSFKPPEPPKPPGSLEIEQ

Structure (SMILES) | inhibition [1] | inhibition [2] | inhibition [3] | inhibition (A-375 [4]) | inhibition [5] | inhibition (SW620 [6]) | inhibition [7] | inhibition [8] | Activity (A-375 [9]) | inhibition [10] | inhibition [12] | IC50 (A-375 [13]) | inhibition [14] | inhibition (A-375 [15]) | inhibition [21] | Activity (SW-620 [22]) | inhibition [28] | inhibition [29] | inhibition [30] | inhibition [34] | further results
Cc1ccc(NC(=O)c2cccc(C(C)(C)C#N)c2)cc1Nc1ccc2ncn(C)c(=O)c2c1 | > 80% | > 80% | > 80% | Active | > 80% | inactive | > 80% | > 80% | Active | > 80% | > 80% | 40 nM | > 80% | Active | > 80% | Active | > 80% | > 80% | > 80% |  | inhibition [11]: > 80%; inhibition [16]: > 80%; inhibition [17]: > 80%; inhibition [18]: > 80%; inhibition [19]: > 80%; IC50 (SW-620 [20]; [44]): 170 nM; inhibition [23]: > 80%; inhibition [24]: > 80%; inhibition [25]: > 80%; inhibition [26]: > 80%; inhibition [27]: > 80%
CCN(C)S(=O)(=O)Nc1ccc(F)c(C(=O)c2c[nH]c3ncc(-c4ccc(Cl)cc4)cc23)c1F | > 80% |  |  | Active |  |  |  |  | Active |  |  | 560 nM |  | Active | > 80% | inactive | > 80% |  |  | > 80% | IC50 [31]: 690 nM; IC50 [32]: 1410 nM; IC50 (SW-620 [20]; sw-620): Not Active; inhibition [33]: > 80%
CCCS(=O)(=O)Nc1ccc(F)c(C(=O)c2c[nH]c3ncc(Cl)cc23)c1F |  |  |  |  |  |  |  |  |  |  |  |  |  |  | > 80% |  |  | > 80% | > 80% | > 80% | inhibition [35]: > 80%
CCCS(=O)(=O)Nc1ccc(F)c(C(=O)c2c[nH]c3ncc(-c4ccc(Cl)cc4)cc23)c1F [VEMURAFENIB] |  |  |  | Active |  |  |  |  | Active |  |  | 90 nM |  | Active | > 80% | inactive | > 80% | > 80% | > 80% | > 80% | inhibition (SW620 [36]): inactive; inhibition [35]: > 80%; inhibition (SW620 [37]): inactive; IC50 (SW-620 [20]; sw-620): Not Active
CC(C)(C#N)c1cccc(C(=O)Nc2ccc(F)c(C(=O)c3c[nH]c4ncc(Cl)cc34)c2F)c1 | > 80% | > 80% | > 80% | Active | > 80% | inactive | > 80% | > 80% | Active | > 80% | > 80% | ~10000 nM | > 80% | Active | > 80% | Active |  | > 80% | > 80% | > 80% | inhibition [38]: > 80%; inhibition [39]: > 80%; IC50 [31]: 56 nM; IC50 [32]: 48 nM; inhibition [40]: > 80%; inhibition [16]: > 80%; inhibition [17]: > 80%; inhibition [18]: > 80%; inhibition [41]: > 80%; inhibition [42]: > 80%; inhibition [19]: > 80%; IC50 (SW-620 [20]; [44]): 2810 nM; inhibition [23]: > 80%; inhibition [24]: > 80%; inhibition [25]: > 80%; inhibition [26]: > 80%; inhibition [27]: > 80%; inhibition [43]: > 80%
